From ChEMBL document CHEMBL1153083, “Antiprotozoal, anticancer and antimicrobial activities of dihydroartemisinin acetal dimers and monomers” (Bioorg Med Chem, 2009)

Assays:
[1] = Toxicity against pig LLC-PK11 cells after 48 hrs by neutral red assay; type: cell-based, Sus scrofa; conditions: for CC50 at 48 h: LLC-PK11 cells, read-out: TC50
In short: (§1)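 Cells seeded at 25,000 per well and incubated 24 h, then exposed to samples for 48 h. Viable cells were counted by neutral red, with DMSO as vehicle control. IC50 or TC50 values were derived from logarithmic plots of growth inhibition versus concentration.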

BT-549 = test: Cytotoxicity against human BT549 cells after 48 hrs by neutral red assay; type: functional, cell-based; in short: as §1
[2] = Selectivity index, ratio of TC50 for african green monkey (Cercopithecus aethiops) Vero cells to IC50 for Plasmodium falciparum W2; type: toxicity, cell-based
Staphylococcus aureus [3] = test: Antibacterial activity against methicillin-resistant Staphylococcus aureus ATCC 43300 by modified CLSI/NCCLS method; type: functional, organism-based
Pseudomonas aeruginosa = test: Antibacterial activity against Pseudomonas aeruginosa ATCC 27853 by modified CLSI/NCCLS method; type: functional, organism-based
[4] = Toxicity against african green monkey Vero cells; type: cell-based; conditions: chlorocebus sabaeus; in short: as §1
Nakaseomyces glabratus = test: Antifungal activity against Candida glabrata ATCC 90030 by modified CLSI/NCCLS method; type: functional, organism-based
Plasmodium falciparum [5] = test: Antiplasmodial activity against Plasmodium falciparum D6 infected in RBCs by parasitic LDH release assay; type: functional, organism-based
In short: (§2)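 Infected erythrocytes at 2% parasitemia and 2% hematocrit, in RPMI 1640 with 10% human serum and amikacin 60 μg/mL, were exposed to serial dilutions under N2/O2/CO2 (90:5:5) at 37°C for 72 h. LDH was read with Malstat reagent (30 min), then NBT/PES in the dark (60 min), stopped with 5% acetic acid, at 650 nm. IC50 came from percent growth dose-response curves.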

Staphylococcus aureus [6] = test: Antibacterial activity against Staphylococcus aureus ATCC 29213 by modified CLSI/NCCLS method; type: functional, organism-based
[7] = system: Mycobacterium intracellulare; test: Antibacterial activity against Mycobacterium intracellular ATCC 23068 by Franzblau method; type: functional, organism-based
Candida albicans = test: Antifungal activity against Candida albicans ATCC 90028 by modified CLSI/NCCLS method; type: functional, organism-based
Aspergillus fumigatus = test: Antifungal activity against Aspergillus fumigatus ATCC 90906 by modified CLSI/NCCLS method; type: functional, organism-based
Plasmodium falciparum [8] = test: Antiplasmodial activity against Plasmodium falciparum W2 infected in RBCs by parasitic LDH release assay; type: functional, organism-based; in short: as §2
Cryptococcus neoformans = test: Antifungal activity against Cryptococcus neoformans ATCC 90113 by modified CLSI/NCCLS method; type: functional, organism-based
KB = test: Cytotoxicity against human KB cells after 48 hrs by neutral red assay; type: functional, cell-based; in short: as §1
Pichia kudriavzevii = test: Antifungal activity against Candida krusei ATCC 6258 by modified CLSI/NCCLS method; type: functional, organism-based
Leishmania donovani = test: Antileishmanial activity against Leishmania donovani promastigotes after 48 hrs by alamar blue assay; type: functional, organism-based; conditions: Leishmania donovani, 48 h; for IC50: read-out: IC50
SK-OV-3 = test: Cytotoxicity against human SKOV3 cells after 48 hrs by neutral red assay; type: functional, cell-based; conditions: sk-ov-3; in short: as §1
Vero = test: (§3) Toxicity against african green monkey Vero cells after 48 hrs by neutral red assay; type: cell-based; conditions: chlorocebus sabaeus, vero, 48 h; in short: as §1
SK-MEL = test: Cytotoxicity against human SK-MEL cells after 48 hrs by neutral red assay; type: functional, cell-based; in short: as §1
[9] = Selectivity index, ratio of TC50 for african green monkey (Cercopithecus aethiops) Vero cells to IC50 for Plasmodium falciparum D6; type: toxicity, cell-based
Escherichia coli = test: Antibacterial activity against Escherichia coli ATCC 35218 by modified CLSI/NCCLS method; type: functional, organism-based
[10] = as §3; type: cell-based; conditions: chlorocebus sabaeus, Vero cells; read-out: TC50; in short: as §1
[11] = Cytotoxicity against human NCI60 cells after 48 hrs by neutral red assay; type: functional; conditions: NCI60, 48 h
[12] = Candida albicans, ATCC 90028, read-out: IC50
[13] = Pichia kudriavzevii, ATCC 6258, read-out: IC50
[14] = Homo sapiens, BT-549, 48 h, read-out: IC50
[15] = Nakaseomyces glabratus, ATCC 90030, read-out: IC50
[16] = Mycobacterium intracellulare, ATCC 23068, read-out: IC50
[17] = Aspergillus fumigatus, ATCC 90906, read-out: IC50
[18] = Homo sapiens, KB, 48 h, read-out: IC50
[19] = Homo sapiens, SK-MEL, 48 h, read-out: IC50
[20] = Escherichia coli, ATCC 35218, read-out: IC50

Row | Compound | CC50 at 48 h [1] | IC50 (BT-549; bt-549) | selectivity ratio [2] | IC50 (Staphylococcus aureus [3]) | IC50 (Pseudomonas aeruginosa) | CC50 [4] | IC50 (Plasmodium falciparum [5]) | IC50 (Staphylococcus aureus [6]) | IC50 [7] | IC50 (Candida albicans; [12]) | IC50 (Aspergillus fumigatus) | IC50 (Plasmodium falciparum [8]) | IC50 (Cryptococcus neoformans) | IC50 (KB; kb) | IC90 (Leishmania donovani) | IC50 (Leishmania donovani) | IC50 (SK-OV-3) | TC50 (Vero) | IC50 (SK-MEL; sk-mel) | selectivity ratio [9] | also measured
1 | C[C@H]1[C@@H](OCC(=O)CO)O[C@@H]2O[C@@]3(C)CC[C@H]4[C@H](C)CC[C@@H]1[C@@]24OO3 | 20.8 µM | Not Active | > 1900 | Not Active | Not Active | > 13.3 µM | 0.0079 µM | Not Active | Not Active | > 56.1 µM | Not Active | 0.007 µM | 6.48 µM | Not Active | 112 µM | 25.8 µM | Not Active | Not Active | Not Active | > 1700 | IC50 (Nakaseomyces glabratus): Not Active; IC50 (Pichia kudriavzevii; [13]): > 56.1 µM; IC50 (Escherichia coli): Not Active
2 | C[C@H]1[C@@H](OCC[C@H](O)CO[C@H]2O[C@@H]3O[C@@]4(C)CC[C@H]5[C@H](C)CC[C@@H]([C@H]2C)[C@@]35OO4)O[C@@H]2O[C@@]3(C)CC[C@H]4[C@H](C)CC[C@@H]1[C@@]24OO3 | 0.1 µM | – | > 164 | – | Not Active | > 7.45 µM | 0.0438 µM | – | – | 10.2 µM | – | 0.0454 µM | 1.6 µM | – | 9.4 µM | 2.5 µM | Not Active | – | – | > 170 | IC50 (BT-549; [14]): 0.08 µM; IC50 (Staphylococcus aureus [3]; Staphylococcus aureus, ATCC 43300, read-out: IC50): > 31.3 µM; IC50 (Nakaseomyces glabratus; [15]): > 31.3 µM; IC50 (Staphylococcus aureus [6]; Staphylococcus aureus, ATCC 29213, read-out: IC50): 16.5 µM; IC50 [7, 16]: > 31.3 µM; IC50 (Aspergillus fumigatus; [17]): 5.24 µM; IC50 (KB; [18]): 0.16 µM; IC50 (Pichia kudriavzevii; [13]): > 31.3 µM; CC50 at 48 h [10]: > 1.57 µM; IC50 (SK-MEL; [19]): 0.24 µM; IC50 (Escherichia coli; [20]): 13.6 µM
3 | C[C@H]1[C@@H](OCc2cc(O)cc(O)c2)O[C@@H]2O[C@@]3(C)CC[C@H]4[C@H](C)CC[C@@H]1[C@@]24OO3 | 2.46 µM | Not Active | > 567 | Not Active | Not Active | > 11.7 µM | 0.0209 µM | Not Active | – | – | Not Active | 0.0207 µM | 18.6 µM | Not Active | 24.6 µM | 5.7 µM | Not Active | Not Active | Not Active | > 560 | IC50 (Nakaseomyces glabratus): Not Active; IC50 [7, 16]: > 49.2 µM; IC50 (Candida albicans): Not Active; IC50 (Pichia kudriavzevii): Not Active; IC50 (Escherichia coli; [20]): 48.6 µM
4 | C[C@H]1[C@@H](OCc2cc(O)cc(O[C@H]3O[C@@H]4O[C@@]5(C)CC[C@H]6[C@H](C)CC[C@@H]([C@H]3C)[C@@]46OO5)c2)O[C@@H]2O[C@@]3(C)CC[C@H]4[C@H](C)CC[C@@H]1[C@@]24OO3 | – | Not Active | > 1700 | Not Active | Not Active | > 7.07 µM | 0.003 µM | – | Not Active | – | Not Active | 0.0042 µM | 1.49 µM | Not Active | 32.7 µM | 5.9 µM | Not Active | Not Active | Not Active | > 2380 | TC50 ([1]; llc-pk11, 48 h): Not Active; IC50 (Candida albicans): Not Active; GI50 [11]: 0.0245 µM; TGI [11]: 2.82 µM; CC50 ([11]; read-out: LC50 (the source's name)): 15.1 µM; IC50 (Escherichia coli; [20]): 22.3 µM
5 | C[C@H]1[C@@H](OC[C@@H]2O[C@@H]2CO[C@H]2O[C@@H]3O[C@@]4(C)CC[C@H]5[C@H](C)CC[C@@H]([C@H]2C)[C@@]35OO4)O[C@@H]2O[C@@]3(C)CC[C@H]4[C@H](C)CC[C@@H]1[C@@]24OO3 (relative stereo) | 0.68 µM | – | > 159 | Not Active | – | > 7.47 µM | 0.0455 µM | Not Active | Not Active | > 31.4 µM | – | 0.0471 µM | 31.4 µM | – | 47.1 µM | 3.9 µM | Not Active | – | – | > 164 | IC50 (BT-549; [14]): 0.3 µM; IC50 (Pseudomonas aeruginosa; Pseudomonas aeruginosa, ATCC 27853, read-out: IC50): > 31.4 µM; IC50 (Nakaseomyces glabratus; [15]): > 31.4 µM; IC50 (Aspergillus fumigatus; [17]): > 31.4 µM; IC50 (KB; [18]): 0.47 µM; IC50 (Pichia kudriavzevii): Not Active; CC50 at 48 h [10]: > 1.57 µM; IC50 (SK-MEL; [19]): 0.22 µM; IC50 (Escherichia coli): Not Active
